Screening data as filed in PubChem.
NOD2 RIPK2 PPI: blocks binding of human NOD2 to RIPK2 | inhibition, % at 4.98 µM | AID 624267 | CHO BLA complementation NOD2-RIPK2, CCF4 ratio | 360,000 tested, 0.38% active | O43353; in the data active = inhibition above about 21%;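 note: 0% = vehicle only and 100% = reference blocker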
TLR4 MyD88 comp: TLR4-MyD88 interaction inhibition in cells; O00206+Q99836; HeLa CL3-4 TLR4/MyD88 BLA complementation, FRET ratio; inhibition, % at 8.4 µM; 200,000 tested, 0.18% active; AID 861; in the data active = inhibition above about 25%;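 note: 0% = vehicle and 100% = reference inhibitor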
TLR9-MyD88 block: TLR9-MyD88 interaction inhibition; inhibition, % at 4.98 µM; AID 504734; Q9NR96+Q99836; CHO BLA complementation TLR9-MyD88, CCF4 FRET ratio; 340,000 tested, 0.21% active;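 active = inhibition above the mean over all tested compounds plus 3 SD, cut at about 21% in these data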;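 note: 0% = DMSO only wells and 100% = clavulanate BLA inhibitor control wells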
Target sequence (Q99836 whole entry, looked up): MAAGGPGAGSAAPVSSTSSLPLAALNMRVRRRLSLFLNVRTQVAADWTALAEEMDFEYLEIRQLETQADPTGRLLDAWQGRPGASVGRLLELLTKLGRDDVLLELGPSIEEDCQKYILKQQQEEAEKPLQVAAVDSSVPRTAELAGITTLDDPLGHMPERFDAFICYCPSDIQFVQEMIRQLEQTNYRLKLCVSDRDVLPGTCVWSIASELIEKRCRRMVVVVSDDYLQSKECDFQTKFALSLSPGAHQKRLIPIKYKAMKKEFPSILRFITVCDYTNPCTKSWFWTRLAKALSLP
Target sequence (Q9NR96 whole entry, looked up): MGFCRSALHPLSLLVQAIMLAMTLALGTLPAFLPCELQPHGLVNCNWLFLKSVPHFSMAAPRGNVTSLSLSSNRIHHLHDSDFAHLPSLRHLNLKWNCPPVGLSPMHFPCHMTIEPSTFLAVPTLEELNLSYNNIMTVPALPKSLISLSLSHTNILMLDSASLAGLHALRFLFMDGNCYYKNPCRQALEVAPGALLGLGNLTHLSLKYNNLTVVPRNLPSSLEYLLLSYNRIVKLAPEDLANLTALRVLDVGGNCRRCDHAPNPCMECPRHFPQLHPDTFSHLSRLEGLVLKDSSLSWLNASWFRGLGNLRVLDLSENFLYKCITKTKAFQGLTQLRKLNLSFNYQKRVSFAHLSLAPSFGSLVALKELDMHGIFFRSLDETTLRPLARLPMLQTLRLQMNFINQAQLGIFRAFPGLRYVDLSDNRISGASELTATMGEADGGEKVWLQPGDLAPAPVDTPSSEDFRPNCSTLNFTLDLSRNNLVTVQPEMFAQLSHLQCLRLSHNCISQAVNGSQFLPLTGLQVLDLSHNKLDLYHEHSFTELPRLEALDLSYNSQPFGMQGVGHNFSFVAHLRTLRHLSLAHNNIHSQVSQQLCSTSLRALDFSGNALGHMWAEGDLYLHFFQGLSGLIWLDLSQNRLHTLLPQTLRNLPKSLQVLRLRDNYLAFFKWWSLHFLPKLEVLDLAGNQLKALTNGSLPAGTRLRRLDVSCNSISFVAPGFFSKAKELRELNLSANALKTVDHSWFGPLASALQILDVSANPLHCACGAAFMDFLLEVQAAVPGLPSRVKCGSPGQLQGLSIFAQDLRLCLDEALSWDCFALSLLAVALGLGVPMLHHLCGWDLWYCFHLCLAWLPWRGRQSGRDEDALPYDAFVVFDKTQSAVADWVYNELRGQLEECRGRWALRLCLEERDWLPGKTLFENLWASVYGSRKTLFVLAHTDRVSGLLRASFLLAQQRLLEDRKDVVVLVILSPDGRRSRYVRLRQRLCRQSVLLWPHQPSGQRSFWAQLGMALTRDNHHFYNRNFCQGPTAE
ABHD5-PLIN5 inh: inhibitors of human ABHD5-perilipin-5 interaction | Split G. princeps luciferase complementation, luminescence, 4 h | inhibition, % at 4 µM | Q00G26+Q8WTS1 | AID 602281 | 360,000 tested, 0.78% active;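 active = inhibition above the mean inhibition across every tested compound plus 3 SD, cut at about 22% in these data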;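 note: 0% = DMSO only wells and the 100% control is not disclosed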
Dynein cargo inh: blocks dynein driven cargo transport along microtubules | z-score, hits read low | 3617.4 mouse cells, GR-EGFP nuclear translocation imaging; test concentration mostly 20 µM; stimulated with dexamethasone, 1 µM; hits give low values | 220,000 tested, 0.47% active;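 active = plate z-score of nuclear minus cytoplasmic receptor signal below a set negative limit, without overly bright fluorescence or cell loss, cut at about -3.5 in these data, passing the limit was not always enough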;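 note: z-score of nuclear minus cytoplasmic ring GR-EGFP intensity difference per well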
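Also added – dexamethasone, 1.0 µM final · Buffer or medium – tet-free, stripped-serum medium · Schedule – induction 48 h, compound 1 h, agonist 30 min · Detection – formaldehyde fixation, Hoechst nuclear stain, 10x automated fluorescence imaging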
Beta2AR agonist: activates human beta-2 adrenergic receptor causing internalization; 340,000 tested, 0.43% active; Am2.2-beta2AR cells, FAP receptor internalization, flow cytometry; AID 504454; response, % (test concentration not listed); P07550;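 active = response above a set limit, near 3 SD of response in nonfluorescent compounds, cut at about 42% in these data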
ABHD5 PLIN5 conf: ABHD5-PLIN5 interaction inhibition, confirmed | AID 651612 | 2,200 tested, 67% active | biochemical ABHD5-PLIN5 interaction, luminescence | inhibition, % at 4 µM | shares compounds with ABHD5-PLIN5 inh; in the data active = inhibition above about 23%;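 note: 0% = DMSO vehicle wells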
HNF4 counter: active in HNF4 split-luciferase counter-screen for ABHD5-PLIN5 inhibitors. shares compounds with ABHD5-PLIN5 inh. HNF4 dimerization, luminescence, biochemical. inhibition, % at 4 µM. 2,200 tested, 77% active. AID 651674;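 active = mean inhibition across replicate wells exceeding the computed hit threshold, cut at about 13% in these data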;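 note: light from luciferase halves that rejoin when HNF4 fusion proteins dimerize; 0% = DMSO only wells and the 100% control is not given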
Active calls of the source: *; · = no result shown. Hits are enriched below; roughly 1.6% of the tested compounds scored in any of these assays.

SMILES	NOD2 RIPK2 PPI	TLR4 MyD88 comp	TLR9-MyD88 block	ABHD5-PLIN5 inh	Dynein cargo inh	Beta2AR agonist	ABHD5 PLIN5 conf	HNF4 counter
N#C/C(=C\c1ccc(N2CCOCC2)o1)C(=O)NCCc1ccccc1	-2.7	12.8	4.0	24.8*	0.244	-6.7	18.5	31.9*
COc1ccc(CCNC(=O)Nc2nc(C(N)C3CCCCC3)cs2)cc1OC (configuration not stated)	-9.0	·	·	3.6	·	·	·	·
CCCN(C(=O)c1cc(S(=O)(=O)N2CCCCCC2)ccc1OC)C1CCS(=O)(=O)C1 (configuration not stated)	-10.4	·	-3.2	7.5	·	-3.3	·	·
COc1ccc(CNC(=O)CSCc2cccc(Cl)c2)cc1	-6.2	-5.9	-6.1	67.5*	1.02	-3.0	-2.3	0.5
Cc1cc(CN(C)C(=O)CC2C(=O)NCCN2Cc2ccc(F)c(F)c2)on1 (configuration not stated)	2.5	1.4	0.1	-1.5	0.981	1.1	·	·
CCc1ccc(NC(=O)COc2coc(CN3CCN(c4ccccc4)CC3)cc2=O)cc1	-3.5	·	0.9	-1.8	·	-2.1	·	·
COc1ccc(CNC(=O)CCSCc2cccc(Cl)c2)cc1	-0.5	-0.2	9.9	4.5	0.0351	0.0	·	·
O=C1NC(=O)/C(=C/c2ccc(N3CCOCC3)o2)N1	-13.9	·	9.8	28.5*	0.243	1.5	26.5*	47.4*
COc1ccc(NC(=O)C2CCCN(CCCc3ccccc3)C2)cc1OCC(C)C (configuration not stated)	12.7	·	4.5	38.5*	·	22.2	22.0*	14.9*
O=C(CCN1CCCCCC1)c1ccccc1	-4.1	9.2	6.2	1.2	-3.05	16.9	·	·
Cc1ccc2[nH]c(=O)c(CN(Cc3ccco3)S(=O)(=O)c3c(C)ccc4nsnc34)cc2c1	-14.8	-9.8	-0.4	24.8*	-0.848	13.1	32.6*	43.0*
C=CCNC(=O)/C(C#N)=C/c1c(C)nn(-c2ccc(Cl)cc2)c1Cl	-1.9	3.0	2.3	33.8*	1.11	5.4	40.9*	45.4*
C[C@@H]1CN([C@@H](C)CO)C(=O)CCCn2nncc2CO[C@@H]1CN(C)C(=O)Nc1ccc(C(C)(C)C)cc1	6.5	·	-3.2	6.0	·	·	·	·
CC(=O)C1=C(c2cccc([N+](=O)[O-])c2)N(C(C)=O)n2c(C)nnc2S1	-2.3	-1.9	-1.2	61.4*	-0.409	12.2	82.5*	47.3*
CC(=O)Oc1ccc(N2C(=O)C3C4C=CC(CO)(O4)C3C2=O)cc1 (configuration not stated)	9.1	1.1	11.4	26.3*	0.0327	-3.6	13.7	67.0*
COc1ccc(C(C(=O)NC(C)(C)C)n2c(-c3ccc(=O)[nH]c3)nc3ccccc32)cc1 (configuration not stated)	-2.1	·	·	4.6	·	·	·	·
C=CCN1C(=O)N/C(=C/c2ccc(C)o2)C1=O	-2.7	-3.8	-8.0	31.5*	0.0284	9.1	14.0	87.9*
CCOC(=O)c1c(S(=O)(=O)NCc2ccco2)c(C)n(C)c1C	9.0	·	4.0	-1.1	·	0.2	·	·
O=[N+]([O-])c1ccc(N2CCc3ccccc3C2)nc1	-11.4	·	5.0	33.5*	·	8.2	16.3	20.4*
O=C(NCCN1CCC(n2c(=O)[nH]c3ccccc32)CC1)c1cc(F)cc(F)c1	3.3	·	·	3.4	·	·	·	·
Cc1c(Cl)cccc1NC(CC(=O)c1ccccc1)C(=O)O (configuration not stated)	4.0	-3.1	7.0	83.7*	0.312	0.6	57.2*	107.8*
OC(c1cccc(Cl)c1)c1nc(-c2ccoc2)cs1 (configuration not stated)	-2.0	·	·	26.6*	·	·	47.0*	42.7*
CC1=CC(C)C(=O)N(CCN2CCOCC2)C(C)=C1 (configuration not stated)	-15.1	·	-5.8	3.4	·	·	·	·
Cc1ccccc1N/N=C/c1sc(=O)n(Cc2cccc(C(=O)O)c2)c1Cl	-4.8	·	3.1	12.0	2.4	2.8	·	·
CCOC(=O)CN1C(=O)CC(c2ccccc2)C1=O (configuration not stated)	1.1	·	-6.9	1.7	·	5.1	·	·
SMILES	NOD2 RIPK2 PPI	TLR4 MyD88 comp	TLR9-MyD88 block	ABHD5-PLIN5 inh	Dynein cargo inh	Beta2AR agonist	ABHD5 PLIN5 conf	HNF4 counter
Cc1ccc2nc(-c3ccc(NC(=O)CN4CCN(C(=O)c5ccco5)CC4)cc3)sc2c1	5.7	-8.5	6.9	27.3*	-0.866	8.8	20.4	6.6
Cc1ccc(Cl)cc1NC(=O)C[n+]1ccc(Cc2ccc([N+](=O)[O-])cc2)cc1	-2.1	2.6	-13.1	24.2*	0.0997	2.5	15.1	-2.0
C=CCN1C(=O)c2ccc(C(=O)N(CC)CC(=O)Nc3ccc(OC)cc3)cc2C1=O	-0.4	·	5.1	-1.9	·	-4.4	·	·
CC(=O)OCC1=C(C(=O)O)N2C(=O)C(NC(=O)CCn3nc(C(F)(F)F)c(Br)c3C3CC3)C2SC1 (configuration not stated)	-17.3	7.9	-11.5	46.5*	-0.549	-3.8	42.0*	8.4
Cc1ccc(C)c(S(=O)(=O)N2CCN(Cc3cc4c(cc3O)OCO4)CC2)c1	-1.8	·	8.0	25.2*	·	-2.3	34.8*	64.9*
O=C/C(=C\Nc1ccccn1)c1nc2ccccc2o1	0.0	5.8	-4.9	23.9*	-0.672	-10.7	20.8	26.6*
CCOC(=O)N(C)c1c(CC)nc2c(OCc3cc(Cl)cc(Cl)c3)cccn12	14.8	·	·	7.3	·	·	·	·
CCNC(=O)C1(C)CCN(C(=O)c2cc(F)ccc2C)C1 (configuration not stated)	-12.1	·	·	5.0	·	·	·	·
CCOC(=O)C1=C(C)N(C)C(C)=C(C(=O)OCC)C1c1ccncc1	9.0	4.6	-7.3	-0.7	-0.574	-1.5	·	·
c1ccc2c(c1)Nc1nccnc1S2	5.4	-5.6	0.2	-10.0	-0.384	1.4	·	·
CCC1C/C(=C\c2cccnc2)C(=O)/C(=C/c2cccnc2)C1 (configuration not stated)	10.8	-12.8	8.4	90.5*	-3.49	12.3	102.4*	100.3*
CC1(C(=O)NS(=O)(=O)c2cccc(OC(F)F)c2)CCN1C(=O)Cc1cccs1 (configuration not stated)	-2.3	·	·	3.4	·	·	·	·
CNC[C@@H](Cc1ccccc1)NC[C@@H](CC1CCCCC1)NCCCc1ccccc1	-4.3	·	-4.7	12.6	·	26.5	·	·
c1cn2c(-c3ccoc3)cncc2n1	-10.5	·	·	23.1*	·	·	34.0*	35.4*
N#CC(C#N)=NNc1ccc2cn[nH]c2c1	-6.6	·	·	47.7*	·	·	55.0*	57.6*
Cc1ccc(C(=O)c2ccccc2C(=O)OCC(=O)NCCc2ccc(Cl)cc2Cl)cc1	-4.2	-1.5	1.9	6.0	-0.155	-0.2	·	·
CS(=O)(=O)c1ccc(C(=O)OCC(=O)N2CCOCC2)cc1[N+](=O)[O-]	9.9	·	·	1.3	·	·	·	·
COc1cc(C(O)c2nc(-c3cccc(F)c3)cs2)ccc1F (configuration not stated)	2.2	·	·	3.8	·	·	·	·
CCc1nnc(NC(=O)c2nc(Cl)ccc2Cl)s1	-10.6	·	-2.9	2.5	·	-7.9	·	·
Cc1c(NS(=O)(=O)c2cccc(C(=O)NCc3ccco3)c2)c(=O)n(-c2ccccc2)n1C	-0.3	·	-14.5	25.2*	·	8.7	11.5	14.3*
